Shown are actives, neighbours in structure and some others; about 2.4% of the full set was active somewhere.
S1P4 antagonist – human S1P4 receptor antagonism | 220,000 compounds, 0.26% hits | S1P4-expressing cells, antagonist mode, reporter read-out | AID 1510 | inhibition, % at 4.98 µM | O95977; in the data active = inhibition above about 29%;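 also: 0% = wells stimulated with agonist and 100% = vehicle wells without agonist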
S1P4 agonist – agonists of human S1P4 receptor; O95977; S1P4-expressing cell line, agonist reporter assay; activation, % at 4.98 µM; 220,000 compounds, 0.35% hits; in the data active = activation above about 11%;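 also: 0% = DMSO vehicle and 100% = reference agonist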
NPY-Y1 antag – antagonists of human neuropeptide Y receptor Y1. P25929. HEK293-CNG Y1 cells, membrane potential fluorescence; NPY at EC95, then isoproterenol. inhibition, % at 3.6 µM. 200,000 compounds, 1% hits. AID 1040;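 active = inhibition above the campaign mean inhibition of all tested compounds plus 3 SD, cut at about 20% in these data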;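 also: 0% = DMSO wells given NPY plus isoproterenol and 100% = isoproterenol alone without NPY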
Target sequence (P25929 whole entry, looked up): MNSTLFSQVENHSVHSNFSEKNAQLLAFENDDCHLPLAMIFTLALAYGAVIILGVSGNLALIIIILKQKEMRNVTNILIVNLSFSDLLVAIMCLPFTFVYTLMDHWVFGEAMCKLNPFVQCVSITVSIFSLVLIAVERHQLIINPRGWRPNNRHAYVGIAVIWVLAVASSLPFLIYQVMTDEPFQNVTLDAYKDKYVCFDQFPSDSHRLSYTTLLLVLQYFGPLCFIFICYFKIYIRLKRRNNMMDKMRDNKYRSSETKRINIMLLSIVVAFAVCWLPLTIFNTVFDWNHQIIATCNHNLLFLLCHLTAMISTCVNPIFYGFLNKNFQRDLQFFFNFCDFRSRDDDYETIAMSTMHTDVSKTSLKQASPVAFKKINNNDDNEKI
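Material: Y1- and CNG-channel-expressing HEK293 cells / Probe or stimulus: NPY 25 nM then isoproterenol 1 µM plus Ro 20-1724 25 µM / Doses: 3.6 µM single dose, DMSO 0.4% / Schedule: compound incubation 1 h at room temperature, readout 45 min post-stimulation / Signal: membrane potential fluorescence / Benchmarks: isoproterenol-only wells as full block versus NPY-plus-isoproterenol wells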
NPY-Y1 PAM-ag – human NPY-Y1 potentiation or agonism, primary screen; NPY-Y1 expressing cells, potentiator/agonist activation; activation, % at 3.6 µM; 220,000 compounds, 0.37% hits; AID 1304; in the data active = activation above about 33%, passing the limit was not always enough;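 also: cells stimulated with NPY at EC10 then isoproterenol at EC100; 0% = low agonist plus stimulus and 100% = saturating agonist plus stimulus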
NPY-Y2 PAM-ag – potentiators or agonists of human neuropeptide Y receptor Y2 | cells expressing NPY-Y2, potentiator/agonist read-out | activation, % at 3.6 µM | 220,000 compounds, 0.45% hits | P49146; in the data active = activation above about 27%;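 also: cells stimulated with NPY near EC25 plus isoproterenol at EC100; 0% = vehicle plus submaximal agonist and 100% = vehicle plus saturating agonist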
NPY Y2 blocker – blocks the human neuropeptide Y Y2 receptor. NPY-Y2 expressing cells, antagonist mode. AID 793. 140,000 compounds, 0.99% hits. inhibition, % at 2.7 µM; in the data active = inhibition above about 17%;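 also: 0% = vehicle with agonist challenge and 100% = reference antagonist with challenge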
NPY-Y2 pot conf – confirmation of human NPY-Y2 receptor potentiators or agonists; shares compounds with NPY-Y2 PAM-ag; cell-based NPY-Y2 potentiator/agonist assay; activation, % at 3.6 µM; 450 compounds, 20% hits; AID 1539; in the data active = activation above about 33%
NPY-Y1 counter – counter-screen for NPY-Y2 potentiators or agonists: NPY-Y1 potentiators or agonists; activation, % at 3.6 µM; AID 1651; 450 compounds, 20% hits; Y1 HEK293-CNG cells, membrane potential fluorescence; shares compounds with NPY-Y2 PAM-ag; in the data active = activation above about 45%;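 also: cells stimulated with submaximal NPY then isoproterenol with phosphodiesterase inhibitor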
NPY-Y1 agonist 2 – activates human NPY-Y1, counter-screen for NPY-Y2 potentiators. HEK293 Y1-CNGC, membrane potential fluorescence, agonism. shares compounds with NPY-Y2 PAM-ag. AID 1702. activation, % at 3.6 µM. 450 compounds, 37% hits;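 active = activation above the mean of DMSO-only control wells plus 3 SD, cut at about 18% in these data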;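 also: cells stimulated with 1 µM isoproterenol plus the PDE inhibitor Ro 20-1724; 0% = isoproterenol with DMSO and no NPY and 100% = 40 nM NPY; Y1 agonists lower the membrane potential dye signal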
CNGC inhibitor – cyclic nucleotide gated channel inhibition as counter-screen; shares compounds with NPY-Y2 PAM-ag; HEK293-CNG parental, isoproterenol cAMP, membrane potential fluorescence; inhibition, % at 3.6 µM; 450 compounds, 32% hits; AID 1703;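 active = inhibition above the control-well mean plus 3 SD of those wells, cut at about 22% in these data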;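 also: 0% = DMSO with isoproterenol and 100% = DMSO without isoproterenol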
NPY-Y2 ag 2 – NPY-Y2 agonism, counter-screen for Y2 potentiators | AID 1710 | 450 compounds, 56% hits | activation, % at 3.6 µM | HEK293 Y2/CNGC cells, membrane potential fluorescence, agonist mode | shares compounds with NPY-Y2 PAM-ag;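 active = activation above the mean of solvent-only control wells plus 3 SD, cut at about 10% in these data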;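 also: cells stimulated by isoproterenol with no NPY added so direct agonism is tested; 0% = DMSO with isoproterenol alone and 100% = NPY at EC100 plus isoproterenol; agonism lowers probe fluorescence through less cAMP and CNG channel opening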
S1P4 ag conf – human S1P4 agonism, confirmation | activation, % at 4.98 µM | S1P4 agonist cell-based reporter assay | shares compounds with S1P4 agonist | 740 compounds, 7% hits | AID 1523; in the data active = activation above about 12%;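 also: 0% = vehicle and 100% = full reference agonist response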
S1P1 ag – activates human S1P1, counter-screen for S1P4 agonists. S1P1 agonist cell-based assay, activation. shares compounds with S1P4 agonist. activation, % at 4.98 µM. 740 compounds, 4% hits; in the data active = activation above about 21%;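 also: 0% = vehicle wells and 100% = reference agonist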
S1P4 antag cf – human S1P4 antagonism, confirmation; shares compounds with S1P4 antagonist; S1P4-expressing cell line, antagonist mode, reporter read-out; inhibition, % at 4.98 µM; 520 compounds, 71% hits; in the data active = inhibition above about 30%
S1P1 antagonist – counter-screen for S1P4 antagonists: antagonists of human S1P1 | shares compounds with S1P4 antagonist | cell-based S1P1 antagonist counterscreen, inhibition | AID 1564 | inhibition, % at 4.98 µM | 520 compounds, 37% hits; in the data active = inhibition above about 40%;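 also: receptor stimulated with S1P near its EC80; 0% = agonist stimulated wells and 100% = vehicle only wells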
Active calls of the source: *; nt = no result given.

SMILES | S1P4 antagonist | S1P4 agonist | NPY-Y1 antag | NPY-Y1 PAM-ag | NPY-Y2 PAM-ag | NPY Y2 blocker | S1P4 ag conf | S1P1 ag | others
COc1ccc(NC(=O)/C(Cl)=C(/Cl)S(=O)Cc2ccccc2)cn1 (centres undefined) | 90.9* | -2.9 | -8.3 | 8.5 | -2.8 | 2.6 | nt | nt | S1P4 antag cf=122.7*;S1P1 antagonist=68.4*
COC(=O)c1c(C)oc2ccc(N(C(=O)c3ccncc3)S(=O)(=O)c3ccccc3)cc12 | -15.0 | 1.1 | -2.4 | -17.4 | 4.3 | 7.5 | nt | nt
CC(C)/C=N/Nc1nc(-c2ccc(Br)cc2)cs1 | 8.3 | 34.1* | -5.7 | -18.1 | -4.7 | 0.3 | -2.3 | 11.6
CN(C)c1ccc(/C=C/c2ccc3ccccc3n2)cc1 | 31.9* | 20.5* | nt | 10.6 | 2.9 | nt | 5.0 | -17.8 | S1P4 antag cf=63.0*;S1P1 antagonist=44.0*
O=C(CCl)N(c1ccccc1)C1CCCCC1 | 22.1 | -0.7 | -7.6 | 23.7 | 3.7 | nt | nt | nt
CCS(=O)(=O)N1CCN(c2cc3c(cc2[N+](=O)[O-])n(C)c(=O)n3C)CC1 | 8.5 | 1.3 | 1.6 | 6.3 | 10.1 | nt | nt | nt
CCOc1ccc(C(=O)NNC2CC(=O)N(Cc3ccc(Cl)cc3)C2=O)cc1OC (centres undefined) | -1.7 | -0.1 | 3.5 | -5.2 | 15.1 | nt | nt | nt
O=C(O)c1ccc(N=c2oc3cc(O)ccc3cc2C(=O)NCc2ccccc2)cc1 | -36.6 | 38.2* | -0.5 | -4.7 | -14.8 | nt | 4.1 | 2.5
CN1CCN(Cc2c(O)ccc3cc(-c4ccccn4)c(=O)oc23)CC1 | 11.1 | 18.0* | -2.5 | -15.4 | -4.3 | nt | 9.7 | 7.2
CC(=O)Oc1ccc2cc(-c3nc4ccccc4n3C)c(=O)oc2c1 | 35.5* | 29.7* | 0.9 | -6.8 | 9.5 | 1.9 | 15.2* | 11.6 | S1P4 antag cf=37.5*;S1P1 antagonist=-53.1
O=[N+]([O-])c1cccc(S(=O)(=O)Nc2nc3ccccc3nc2Nc2cccc(S(=O)(=O)N3CCCCC3)c2)c1 | -13.6 | -1.2 | -0.1 | 5.5 | 3.3 | -1.4 | nt | nt
Nc1nc(CCl)nc(Nc2cccc3ccccc23)n1 | 33.0* | -0.5 | nt | -8.4 | -7.7 | nt | nt | nt | S1P4 antag cf=54.6*;S1P1 antagonist=0.9
O=C1C(Cl)=C(Nc2ccc(O)cc2)C(=O)c2ccccc21 | 90.1* | 13.6* | nt | 25.3 | 36.5* | nt | 3.0 | -9.9 | NPY-Y2 pot conf=31.1;NPY-Y1 counter=36.7;NPY-Y1 agonist 2=6.4;CNGC inhibitor=29.4*;NPY-Y2 ag 2=32.6*;S1P4 antag cf=104.6*;S1P1 antagonist=64.8*
CN1CCN(Cc2c(O)ccc3cc(Br)ccc23)CC1 | -2.9 | 32.1* | -1.6 | 8.9 | -8.3 | nt | -2.6 | -4.8
O=C(N1CCN(c2cccc(Cl)c2)CC1)C1(c2cccs2)CCOCC1 | 26.0 | 3.9 | 10.9 | 26.0 | 2.7 | 6.9 | nt | nt
NS(=O)(=O)c1ccc2nc(NC(=O)c3ccncc3)sc2c1 | -5.8 | -0.6 | -7.2 | -9.6 | 3.9 | nt | nt | nt
N#Cc1c(N)nc2c(c1-c1ccncc1)CCCCC2 | -13.5 | 135.1* | 7.3 | 7.5 | -0.4 | 0.3 | -1.1 | 4.8
CCc1cccc(Nc2cc(C)nc3ncnn23)c1 | -0.2 | 156.3* | 6.3 | -7.3 | 8.7 | 2.1 | -3.2 | -4.1
O=C(Nc1cccc(S(=O)(=O)N2CCCCC2)c1)c1ccc([N+](=O)[O-])o1 | 53.8* | -4.4 | -3.4 | -6.0 | -0.6 | nt | nt | nt | S1P4 antag cf=95.2*;S1P1 antagonist=19.2

Assay outcomes (PubChem BioAssay)
